A1 inh: inhibitors of the anti-apoptotic protein A1, read as caspase activation; MEF A1-2A-BIM cells, Caspase-Glo 3/7 luminescence, 3 h; percent of clofoctol response, vehicle zero; caspase activation, % (concentration not given with the values); actives 0.066% (n = 330,000);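 active means over half of replicate activation scores above 10%, or exactly half above 10 with the replicate mean above 10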
MC4R antagonist: human MC4R antagonism in cAMP assay; P32245; MC4R-expressing cells, MTII-stimulated cAMP, LANCE TR-FRET; inhibition, % at 6.5 µM; actives 0.48% (n = 360,000);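 active means inhibition above its plate's cutoff, the mean of tested wells on that plate plus 3 SD, cut at about 29% in these data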;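 further: 0% = Melanotan II alone and 100% = Melanotan II plus saturating MCL0020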
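System – human MC4R-expressing U2OS cells · Also added – Melanotan II · Dosing – one concentration, 6.5 µM nominal · Timing – 30-min compound, 1-h challenge, 1-h detection, room temperature · Measured by – Eu-cAMP/anti-cAMP TR-FRET, emission 671 nm · Replicates – singlicate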
MC4R barr agon: agonists of human melanocortin 4 receptor (MC4R) beta-arrestin; P32245; U2OS MC4R beta-arrestin complementation, luminescence; percent of melanotan II response, DMSO zero; activation, % at 8.9 µM; actives 0.98% (n = 360,000); AID 540308;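 active means activation above a per-plate cutoff, the mean activation of sample wells on that plate plus 3 SD, cut at about 8% in these data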
Exocytosis inh: blocks lytic granule exocytosis. TALL-104 LAMP-1 surface exposure, flow cytometry; cells stimulated with thapsigargin and PMA. inhibition, % at 10 µM. actives 0.66% (n = 360,000). AID 651702;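 active means inhibition above about 55%, limit read from the data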
NTR1 ag: activates human neurotensin receptor 1 | NTR1-U2OS beta-arrestin-GFP spot imaging, agonist mode | activation, % at 20 µM | actives 0.17% (n = 330,000) | AID 493036;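 active means activation at or above 40% of the spot to cytoplasm intensity ratio, with at least 20 cells analyzed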;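 further: 0% = DMSO without peptide and 100% = 100 nM NTR1 peptide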
HGIII-sPLA2 inh: Blocks human group III sPLA2 activity. actives 0.56% (n = 370,000). Q9NZ20. AID 743126. QFRET BODIPY PC-A2 liposome hydrolysis, fluorescence. inhibition, % at 12.2 µM;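 active means inhibition above mean plus 3 SD of compounds lying within the high and low control bounds, cut at about 19% in these data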;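 further: 0% = median of test compound wells and 100% = no enzyme DMSO wells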
MC4R barr ag: human MC4R beta-arrestin agonism confirmation; activation, % at 8.9 µM; U2OS MC4R beta-arrestin recruitment, luminescence; scaled DMSO 0%, Melanotan II 100%; actives 31% (n = 2,400); shares compounds with MC4R barr agon;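 active means mean activation across replicates above the hit cutoff set in the earlier primary screen, cut at about 8% in these data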
MOR-DOR barr ag: counter-screen for MC4R agonists: agonists of mu-delta opioid heterodimer | shares compounds with MC4R barr agon | U2OS PathHunter beta-arrestin, beta-gal luminescence; percent of deltorphin B response, DMSO zero | activation, % at 9.2 µM | actives 5.8% (n = 2,400);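 active means mean activation across replicates exceeds the hit threshold derived in the earlier primary screen, cut at about 18% in these data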;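 further: 100% = deltorphin B at 0.9 µM final and 0% = DMSO alone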
Target sequence (P35372 whole entry, looked up): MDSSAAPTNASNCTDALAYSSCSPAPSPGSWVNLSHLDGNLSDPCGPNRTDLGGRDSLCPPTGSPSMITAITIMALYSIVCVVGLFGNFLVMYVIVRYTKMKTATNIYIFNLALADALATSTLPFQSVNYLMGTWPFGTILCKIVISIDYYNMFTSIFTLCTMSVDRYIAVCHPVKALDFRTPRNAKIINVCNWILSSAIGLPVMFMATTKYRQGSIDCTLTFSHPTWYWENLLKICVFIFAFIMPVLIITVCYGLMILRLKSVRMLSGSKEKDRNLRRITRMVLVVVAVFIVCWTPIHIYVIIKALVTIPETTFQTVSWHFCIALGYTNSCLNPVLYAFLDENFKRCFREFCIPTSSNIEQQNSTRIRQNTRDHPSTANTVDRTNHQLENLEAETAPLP
Target sequence (P41143 whole entry, looked up): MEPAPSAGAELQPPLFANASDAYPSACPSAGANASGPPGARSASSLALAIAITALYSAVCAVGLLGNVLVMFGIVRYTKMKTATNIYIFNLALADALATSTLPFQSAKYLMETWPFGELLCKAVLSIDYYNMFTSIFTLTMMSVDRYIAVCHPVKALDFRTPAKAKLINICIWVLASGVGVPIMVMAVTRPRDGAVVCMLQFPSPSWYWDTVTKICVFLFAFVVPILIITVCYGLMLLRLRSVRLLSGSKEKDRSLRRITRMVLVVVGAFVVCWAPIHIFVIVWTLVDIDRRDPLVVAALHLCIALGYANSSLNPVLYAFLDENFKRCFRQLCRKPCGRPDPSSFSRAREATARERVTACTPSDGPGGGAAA
* marks the source's active call; other numbers are inactive results; . = not tested or not shown. Most compounds without a hit are left out; they make up all but 2.5% or so of the library.

SMILES	A1 inh	MC4R antagonist	MC4R barr agon	Exocytosis inh	NTR1 ag	HGIII-sPLA2 inh	MC4R barr ag	MOR-DOR barr ag
COc1cc2c(-c3ccc(O)cc3)nc3c(c(C)nn3-c3ccccc3)c2cc1OC	0.6	3.2	10.1*	2.8	.	4.2	2.2	1.9
Cc1cccc(N2CCN(C(=S)Nc3ccc4nc(N5CCN(C)CC5)cc(C)c4c3)CC2)c1C	.	6.7	10.6*	63.2*	.	-9.0	12.9*	13.0
COC(C/C=C/[C@@H](O)[C@H](C)OCc1ccccc1)OC	1.2	3.4	-2.2	6.8	1.0	7.9	.	.
CCNC(=S)NNC(=O)c1cc(C)on1	0.9	9.4	-0.5	5.7	5.0	8.2	.	.
Cc1ccccc1OC1(C)CCN(Cc2ccc(-c3ccccn3)cc2)C1 (stereo unspecified)	.	9.3	15.3*	-0.5	.	3.4	3.5	7.7
CN(C)CCN(C(=O)/C=C/c1cccs1)c1nc2c(F)cc(F)cc2s1	17.3*	8.2	20.9*	64.8*	10.4	-8.6	4.6	13.5
CCN(CC)c1ccc(/C=N/N(c2ccccc2)c2ccccc2)c(O)c1	-1.4	17.1	-0.8	-0.7	0.4	3.9	.	.
CCN=C1NC(c2cccc(F)c2)C(C(=O)OC)=C(C)N1Cc1ccccc1C(F)(F)F (stereo unspecified)	.	.	.	.	.	5.3	.	.
Cc1ccc(-c2c(C)c(-c3ccc(F)cc3)nc(N)c2C#N)o1	0.4	10.3	13.2*	-2.0	3.9	-4.7	1.3	9.7
CC1(c2ccccc2)CC(=O)N(c2ccc(NC(=O)c3ccccn3)cc2Cl)C1=O (stereo unspecified)	.	.	.	.	.	-16.3	.	.
CC1(C)C=C2C(N(CC3CC3)C(=N)N2C(=O)OCc2ccccc2)n2c(=O)n(-c3ccccc3)c(=O)n21 (stereo unspecified)	.	.	.	.	.	0.2	.	.
CCCCNC(=O)C1(C(=O)C2CC2)CC(c2ccccc2C(F)(F)F)=NO1 (stereo unspecified)	.	.	.	.	.	0.2	.	.
Cc1ccc(S(=O)(=O)N2c3ccccc3C[C@H]2CCC(=O)c2ccccc2)cc1	.	.	.	.	.	9.2	.	.
CCOc1cccc2sc(N(CCN(C)C)C(=O)/C=C/c3cccs3)nc12	0.3	-2.5	15.0*	25.0	1.4	.	3.4	8.9
CC1(C)CC[C@]2(C(=O)O)CC[C@]3(C)C(=CC[C@@H]4[C@@]5(C)CC[C@H](O)C(C)(C)[C@@H]5CC[C@]43C)[C@@H]2C1	1.0	8.9	0.8	21.4	8.9	8.3	.	.
C=CCn1c(COc2ccc(Cl)cc2)nnc1SCC(=O)c1ccc(-c2ccccc2)cc1	.	.	.	.	.	-12.8	.	.
O=C(Nc1ccccc1)c1cc2ccccc2c(=O)s1	0.1	-4.1	12.9*	0.3	3.4	-17.0	-0.4	4.7
COc1ccc(-c2n[nH]c(=S)n2/N=C/C=C/c2ccccc2OC)cc1	0.1	-4.3	11.2*	-1.9	6.0	1.1	-1.1	7.4
Cc1cc(N2CCN(C(=O)OC(C)(C)C)C[C@H]2C)ccc1N1C[C@@H](C)O[C@@H](C)C1	.	.	.	.	.	11.9	.	.
COc1nc(-c2ccccc2)ccc1-c1noc(-c2ccco2)n1	-5.6	2.2	30.9*	-2.5	4.1	-7.9	0.3	3.4
Cc1cccc(N2CCN(C(=S)Nc3ccc4nc(N5CCN(C)CC5)cc(C)c4c3)CC2C)c1 (stereo unspecified)	0.2	-4.6	13.6*	29.0	4.4	-11.5	4.2	16.5
Cc1ccc(C2CC(c3ccco3)n3ncnc3N2)cc1 (stereo unspecified)	-1.9	2.7	-1.4	-1.7	-3.6	-2.6	.	.
COc1ccc(Cc2nnc(NC(=O)CSc3ccccc3)s2)cc1	-1.4	-5.7	13.8*	1.1	4.1	-17.5	3.5	3.1
COc1ccc(CNC2CCC23CCCCC3)cc1OC (stereo unspecified)	.	.	.	.	.	8.0	.	.

High-throughput results deposited in PubChem by several laboratories.
